# Test results: ChEMBL document CHEMBL4765233, “From Lead to Drug Candidate: Optimization of 3-(Phenylethynyl)-1H-pyrazolo[3,4-d]pyrimidin-4-amine Derivatives as Agents for the Treatment of Triple Negative Breast Cancer” (J Med Chem, 2016)
# pIC50: −log10 of the molar value. Calls of active or inactive are those of the source. The calls are words filed in the database; no cut-off is given here.
# What was measured:
# [1] = Toxicity in SCID mouse xenografted with MDA-MB-231 cells assessed as change in body weight at 40 mg/kg, po qd for 15 days and measured every 3 days; format: organism-based; details: in vivo, 360 h, dose 40 mg/kg/day, time 15 day
# [2] = Cmax in Sprague-Dawley rat at 10 mg/kg, po administered via gavage by LC-MS analysis; format: ADME, organism-based; parameters: route oral, dose 10 mg/kg; details: in vivo
# [3] = Acute toxicity in male Sprague-Dawley rat assessed as increase in body weight at 200 mg/kg, po administered as single dose measured after day 9 and monitored every 3 days; format: organism-based; details: in vivo, 72 h, time >9 day
# Procedure, shortened: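 Sprague-Dawley rats (n = 3) received a single oral dose of 200 mg/kg in sterile water with 25% (v/v) PEG400 plus 5% DMSO. Behaviour and side effects were monitored daily, and average body weight was measured every 3 days.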
# [4] = target: Fibroblast growth factor receptor 3 (Homo sapiens, UniProt P22607); test: Inhibition of human recombinant FGFR3 (447 to 761 residues) using poly(Glu,Tyr)4:1 as substrate incubated for 40 mins in presence of [gamma33P-ATP] by radiometric scintillation counting analysis
# Fibroblast growth factor receptor 3, sequence (P22607 whole entry, the tested form may be a part): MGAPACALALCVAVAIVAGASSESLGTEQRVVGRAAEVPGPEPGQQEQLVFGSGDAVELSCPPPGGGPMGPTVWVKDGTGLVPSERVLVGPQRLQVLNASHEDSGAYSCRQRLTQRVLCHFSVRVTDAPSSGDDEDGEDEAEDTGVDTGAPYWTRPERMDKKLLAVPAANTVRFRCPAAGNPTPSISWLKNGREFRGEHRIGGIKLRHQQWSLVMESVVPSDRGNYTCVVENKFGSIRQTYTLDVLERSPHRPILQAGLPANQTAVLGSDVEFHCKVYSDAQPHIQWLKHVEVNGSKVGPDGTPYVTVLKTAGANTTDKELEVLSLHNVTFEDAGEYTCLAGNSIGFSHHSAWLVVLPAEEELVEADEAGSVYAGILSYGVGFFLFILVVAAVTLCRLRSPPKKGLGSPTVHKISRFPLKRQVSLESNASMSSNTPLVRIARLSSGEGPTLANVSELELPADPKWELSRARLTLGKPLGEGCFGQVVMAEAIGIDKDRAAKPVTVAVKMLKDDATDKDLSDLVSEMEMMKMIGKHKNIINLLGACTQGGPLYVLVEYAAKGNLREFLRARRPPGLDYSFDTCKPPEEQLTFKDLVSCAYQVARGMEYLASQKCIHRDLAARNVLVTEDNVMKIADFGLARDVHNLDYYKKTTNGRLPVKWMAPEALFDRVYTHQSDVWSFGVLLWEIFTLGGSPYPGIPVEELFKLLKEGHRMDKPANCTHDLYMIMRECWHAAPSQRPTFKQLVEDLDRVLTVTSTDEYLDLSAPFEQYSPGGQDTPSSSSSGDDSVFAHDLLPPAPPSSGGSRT
# Procedure, shortened: (§1)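 Radiometric kinase assay run as an external profiling service, with ATP at the Km of each kinase. IC50 values are means of two independent experiments.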
# [5] = target: Ribosomal protein S6 kinase alpha-3 (Homo sapiens, UniProt P51812); test: Inhibition of human recombinant RSK2 (2 to end residues) using KKKNRTLSVA as substrate incubated for 40 mins in presence of [gamma33P-ATP] by radiometric scintillation counting analysis; procedure, shortened: as §1
# Ribosomal protein S6 kinase alpha-3, sequence (P51812 whole entry): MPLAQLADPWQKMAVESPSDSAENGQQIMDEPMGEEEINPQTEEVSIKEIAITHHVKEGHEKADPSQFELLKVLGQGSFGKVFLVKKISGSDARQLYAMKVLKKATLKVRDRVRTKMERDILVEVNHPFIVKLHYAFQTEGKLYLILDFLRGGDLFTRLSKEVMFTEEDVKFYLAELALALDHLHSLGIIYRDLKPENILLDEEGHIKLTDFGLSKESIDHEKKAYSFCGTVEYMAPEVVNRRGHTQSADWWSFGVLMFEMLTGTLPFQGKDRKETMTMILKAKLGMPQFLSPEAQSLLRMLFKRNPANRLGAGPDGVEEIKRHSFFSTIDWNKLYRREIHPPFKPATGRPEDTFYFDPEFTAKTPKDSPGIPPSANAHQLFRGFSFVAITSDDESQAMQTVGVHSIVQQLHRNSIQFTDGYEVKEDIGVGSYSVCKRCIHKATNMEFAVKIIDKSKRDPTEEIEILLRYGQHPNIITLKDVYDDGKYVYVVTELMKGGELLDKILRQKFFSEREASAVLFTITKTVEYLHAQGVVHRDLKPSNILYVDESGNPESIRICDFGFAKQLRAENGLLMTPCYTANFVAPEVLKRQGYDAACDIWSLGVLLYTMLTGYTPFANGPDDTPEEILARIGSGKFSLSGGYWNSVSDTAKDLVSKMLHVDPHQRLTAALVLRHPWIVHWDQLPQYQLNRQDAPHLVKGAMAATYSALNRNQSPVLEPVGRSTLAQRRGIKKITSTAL
# [6] = Toxicity in SCID mouse xenografted with MDA-MB-231 cells assessed as animal death at 40 mg/kg, po qd for 15 days; format: organism-based; details: in vivo, dose 40 mg/kg/day, time 15 day, read-out: Activity
# [7] = Half-life in Sprague-Dawley rat at 10 mg/kg, po administered via gavage by LC-MS analysis; format: ADME, organism-based; details: in vivo
# Mus musculus [8] = test: In vivo inhibition of ERK in SCID mouse xenografted with human MDA-MB-231 cells assessed as reduction in phosphorylation of ERK in tumor tissue at 40 mg/kg, po QD for 21 days by immunohistochemical analysis; format: functional, organism-based; details: dose 40.0 mg/kg/day, time 21.0 day
# Procedure, shortened: (§2)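 Tumors taken from xenografted SCID mice dosed orally at 40 mg/kg/q.d. or given control; mice euthanized at set times. Tumors formalin-fixed and paraffin-embedded, stained by immunohistochemistry for phospho-proteins, and imaged by light microscopy.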
# [9] = target: BDNF/NT-3 growth factors receptor (Homo sapiens, UniProt Q16620); test: Inhibition of human recombinant TRKB (455 to end residues) using poly(Glu,Tyr)4:1 as substrate incubated for 40 mins in presence of [gamma33P-ATP] by radiometric scintillation counting analysis
# BDNF/NT-3 growth factors receptor, sequence (Q16620 whole entry): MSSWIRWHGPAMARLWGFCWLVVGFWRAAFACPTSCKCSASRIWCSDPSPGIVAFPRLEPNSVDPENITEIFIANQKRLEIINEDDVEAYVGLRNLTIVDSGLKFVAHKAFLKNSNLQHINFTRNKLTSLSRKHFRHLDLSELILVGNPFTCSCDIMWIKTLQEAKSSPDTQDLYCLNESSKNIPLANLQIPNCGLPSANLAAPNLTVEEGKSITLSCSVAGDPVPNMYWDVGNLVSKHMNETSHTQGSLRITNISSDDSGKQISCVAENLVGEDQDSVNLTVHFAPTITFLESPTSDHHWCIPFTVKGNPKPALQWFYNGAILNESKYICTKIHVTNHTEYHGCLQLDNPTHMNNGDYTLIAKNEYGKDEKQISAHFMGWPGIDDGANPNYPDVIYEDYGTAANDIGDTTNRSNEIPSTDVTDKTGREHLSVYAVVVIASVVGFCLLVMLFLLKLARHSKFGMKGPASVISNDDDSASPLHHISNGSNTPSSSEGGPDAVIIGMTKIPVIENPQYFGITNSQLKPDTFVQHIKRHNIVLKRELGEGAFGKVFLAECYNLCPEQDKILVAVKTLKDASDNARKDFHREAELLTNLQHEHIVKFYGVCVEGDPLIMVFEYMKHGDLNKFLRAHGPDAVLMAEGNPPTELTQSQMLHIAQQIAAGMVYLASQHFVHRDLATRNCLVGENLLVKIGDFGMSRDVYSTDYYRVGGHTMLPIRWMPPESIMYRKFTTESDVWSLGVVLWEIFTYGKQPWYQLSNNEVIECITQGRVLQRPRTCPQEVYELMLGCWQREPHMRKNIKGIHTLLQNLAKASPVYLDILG
# [10] = Acute toxicity in Sprague-Dawley rat assessed as histopathological changes in spleen at 100 mg/kg, po administered as single dose measured after 24 hrs by H and E staining based light microscope analysis; format: organism-based; details: in vivo
# Procedure, shortened: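 Sprague-Dawley rats received a single oral dose of 100 mg/kg in sterile water with 25% (v/v) PEG400 plus 5% DMSO. Organs were examined by histology and immunohistochemistry for pathological changes. Behaviour and side effects were checked daily.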
# MDA-MB-231 = test: Induction of apoptosis in human MDA-MB-231 cells assessed as live cells at 0.01 uM incubated for 24 hrs by annexin V-FITC and propidium iodide staining based flow cytometry analysis (reference value: 96.95 %); format: functional
# [11] = target: High affinity nerve growth factor receptor (Homo sapiens, UniProt P04629); test: Inhibition of human recombinant TRKA (440 to end residues) using KKKSPGEYVNIEFG as substrate incubated for 40 mins in presence of [gamma33P-ATP] by radiometric scintillation counting analysis; procedure, shortened: as §1
# High affinity nerve growth factor receptor, sequence (P04629 whole entry, the tested form may be a part): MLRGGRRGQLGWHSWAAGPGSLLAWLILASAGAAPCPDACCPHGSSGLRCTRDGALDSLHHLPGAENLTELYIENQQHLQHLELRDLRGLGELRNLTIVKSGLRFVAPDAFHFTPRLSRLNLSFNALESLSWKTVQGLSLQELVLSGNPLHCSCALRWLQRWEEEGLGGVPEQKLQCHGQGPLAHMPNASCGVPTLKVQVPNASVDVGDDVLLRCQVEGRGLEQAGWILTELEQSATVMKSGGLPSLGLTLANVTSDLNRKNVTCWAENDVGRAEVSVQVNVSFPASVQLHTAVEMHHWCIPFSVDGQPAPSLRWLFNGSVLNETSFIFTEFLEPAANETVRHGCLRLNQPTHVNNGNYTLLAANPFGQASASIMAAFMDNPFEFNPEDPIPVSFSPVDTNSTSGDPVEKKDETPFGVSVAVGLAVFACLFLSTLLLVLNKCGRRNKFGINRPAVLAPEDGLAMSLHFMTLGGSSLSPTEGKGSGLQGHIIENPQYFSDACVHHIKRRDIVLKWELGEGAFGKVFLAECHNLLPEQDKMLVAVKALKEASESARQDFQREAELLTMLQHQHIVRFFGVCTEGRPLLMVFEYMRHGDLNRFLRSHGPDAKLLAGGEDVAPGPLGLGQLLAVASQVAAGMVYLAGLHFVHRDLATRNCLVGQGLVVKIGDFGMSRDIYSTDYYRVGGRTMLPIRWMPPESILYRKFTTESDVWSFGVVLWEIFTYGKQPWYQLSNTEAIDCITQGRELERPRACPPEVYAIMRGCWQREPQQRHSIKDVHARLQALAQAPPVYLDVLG
# Activated CDC42 kinase 1 = Activated CDC42 kinase 1 (Homo sapiens, UniProt Q07912); test: Inhibition of human recombinant ACK1 (1 to 389 residues) using EFPIYDFLPAKKK as substrate incubated for 40 mins in presence of [gamma33P-ATP] by radiometric scintillation counting analysis; procedure, shortened: as §1
# Activated CDC42 kinase 1, sequence (Q07912 whole entry, the tested form may be a part): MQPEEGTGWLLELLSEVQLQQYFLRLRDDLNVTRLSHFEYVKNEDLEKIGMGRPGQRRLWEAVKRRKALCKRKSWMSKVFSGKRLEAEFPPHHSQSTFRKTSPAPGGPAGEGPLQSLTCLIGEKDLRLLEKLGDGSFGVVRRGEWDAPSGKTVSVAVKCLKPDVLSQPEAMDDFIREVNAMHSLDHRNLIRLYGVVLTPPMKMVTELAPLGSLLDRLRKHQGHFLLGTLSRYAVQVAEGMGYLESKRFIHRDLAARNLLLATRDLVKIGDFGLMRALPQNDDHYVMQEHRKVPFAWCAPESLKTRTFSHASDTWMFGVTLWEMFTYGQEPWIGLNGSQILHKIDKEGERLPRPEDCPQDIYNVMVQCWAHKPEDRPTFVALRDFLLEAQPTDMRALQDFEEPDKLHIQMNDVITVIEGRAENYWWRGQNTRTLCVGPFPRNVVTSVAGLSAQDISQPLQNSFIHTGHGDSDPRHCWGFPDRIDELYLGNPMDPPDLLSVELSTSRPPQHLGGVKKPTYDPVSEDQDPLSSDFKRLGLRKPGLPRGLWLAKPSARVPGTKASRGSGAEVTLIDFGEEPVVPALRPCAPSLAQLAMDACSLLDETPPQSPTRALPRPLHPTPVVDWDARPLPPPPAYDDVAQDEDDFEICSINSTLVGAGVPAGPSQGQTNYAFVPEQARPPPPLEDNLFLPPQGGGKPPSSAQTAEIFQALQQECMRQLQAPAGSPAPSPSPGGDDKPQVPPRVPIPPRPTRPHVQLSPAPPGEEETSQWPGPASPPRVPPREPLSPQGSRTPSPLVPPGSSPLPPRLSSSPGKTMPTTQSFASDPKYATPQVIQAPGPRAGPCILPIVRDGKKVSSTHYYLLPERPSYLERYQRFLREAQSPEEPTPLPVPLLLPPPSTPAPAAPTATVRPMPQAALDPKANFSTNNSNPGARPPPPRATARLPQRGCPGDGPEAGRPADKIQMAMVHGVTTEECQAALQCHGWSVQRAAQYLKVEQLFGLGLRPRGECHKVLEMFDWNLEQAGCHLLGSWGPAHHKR
# [12] = target: Platelet-derived growth factor receptor alpha (Homo sapiens, UniProt P16234); test: Inhibition of human recombinant PDGFRalpha (550 to end residues) using poly(Glu, Tyr)4:1 as substrate incubated for 40 mins in presence of [gamma33P-ATP] by radiometric scintillation counting analysis; procedure, shortened: as §1
# [13] = AUC (0 to infinity) in Sprague-Dawley rat at 10 mg/kg, po administered via gavage by LC-MS analysis; format: ADME, organism-based; parameters: time infinity, route oral, dose 10 mg/kg; details: in vivo
# Mus musculus [14] = test: Reduction in CD31 expression in tumor tissue of SCID mouse xenografted with human MDA-MB-231 cells at 40 mg/kg, po QD for 21 days by immunohistochemical analysis; format: functional, organism-based; details: dose 40.0 mg/kg/day, time 21.0 day
# Procedure, shortened: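 SCID mice carried subcutaneous MDA-MB-231 xenografts (5 × 10^6 cells in 100 μL). Oral dosing in water with 25% PEG400 and 5% DMSO began at 150–200 mm3. Tumours were removed at the end of study, formalin-fixed and paraffin-embedded, then immunostained.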
# HepG2 = test: Antiproliferative activity against human HepG2 cells assessed as reduction in cell viability incubated for 72 hrs by MTT assay; format: ADME, cell-based; details: HepG2, 72 h
# A-375 = test: Antiproliferative activity against human A-375 cells assessed as reduction in cell viability incubated for 72 hrs by MTT assay; format: functional, cell-based; details: A-375, 72 h
# Procedure, shortened: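 MTT viability assay. ATCC cell lines were grown in designated medium with 10% FBS at 37 °C, 5% CO2. Cells seeded at 1500−30000 per well and incubated 24 h, then exposed to compound (0−10 μg/mL) for 72 h. MTT added for 2−4 h. Formazan dissolved in DMSO (adherent) or acidified SDS overnight (suspension), absorbance read at 570 nm. Triplicates; IC50 calculated.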
# [15] = target: Proto-oncogene tyrosine-protein kinase Src (Homo sapiens) (UniProt P12931); test: Inhibition of Src in human MDA-MB-231 cells assessed as reduction in phosphorylation of Src incubated for 20 hrs by Western blot analysis; format: cell-based
# Proto-oncogene tyrosine-protein kinase Src (Homo sapiens), sequence (P12931 2-536 limits assumed): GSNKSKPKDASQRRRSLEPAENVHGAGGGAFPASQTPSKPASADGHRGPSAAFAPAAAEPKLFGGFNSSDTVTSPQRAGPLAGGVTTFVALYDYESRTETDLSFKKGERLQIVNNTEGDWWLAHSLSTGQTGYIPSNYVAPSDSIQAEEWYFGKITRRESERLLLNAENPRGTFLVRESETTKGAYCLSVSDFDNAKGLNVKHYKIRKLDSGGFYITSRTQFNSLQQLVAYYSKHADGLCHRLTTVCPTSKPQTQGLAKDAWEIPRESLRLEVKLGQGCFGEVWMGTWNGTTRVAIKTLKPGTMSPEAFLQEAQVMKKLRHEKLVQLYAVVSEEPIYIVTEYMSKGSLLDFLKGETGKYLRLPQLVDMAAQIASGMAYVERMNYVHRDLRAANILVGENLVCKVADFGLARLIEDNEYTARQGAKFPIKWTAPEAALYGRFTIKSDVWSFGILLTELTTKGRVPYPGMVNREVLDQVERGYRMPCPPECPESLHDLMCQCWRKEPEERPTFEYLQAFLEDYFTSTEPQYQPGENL
# Procedure, shortened: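 MDA-MB-231 cells treated with a series of concentrations for 20 h at 37 °C. Cells washed with ice-cold saline and lysed in RIPA buffer with protease cocktail. Lysates cleared at 12000 rpm for 10 min at 4 °C and protein quantified by Bradford. Equal protein separated by SDS-PAGE, transferred to PVDF and probed with antibodies.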
# [16] = Metabolic stability in monkey liver microsomes assessed as parent compound remaining at 1 uM measured after 60 mins in presence of NADPH by HPLC-MS/MS analysis; format: ADME, Macaca mulatta, Microsome; details: rhesus monkey, read-out: Stabilty
# Procedure, shortened: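 Compound at 1 μM incubated with 0.5 mg/mL liver microsomes and 1 mM NADPH. Samples taken at 0, 10, 15, 30, 45 and 60 min and quenched with acetonitrile. After centrifugation, supernatant analysed by HPLC-MS/MS, with percent parent remaining relative to the 0 min area.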
# Mus musculus [17] = test: In vivo inhibition of Src in SCID mouse xenografted with human MDA-MB-231 cells assessed as reduction in phosphorylation of Src in tumor tissue at 40 mg/kg, po QD for 21 days by immunohistochemical analysis; format: functional, organism-based; details: dose 40.0 mg/kg/day, time 21.0 day; procedure, shortened: as §2
compound,measurement,setting,value
Cc1ccc(NC(=O)c2ccc(C)c(C(F)(F)F)c2)cc1C#Cc1nn([C@H]2CC[C@H](O)CC2)c2ncnc(N)c12,Activity,[1],3.4%
same,Cmax,[2],143 ng/mL
same,Activity,[3],Non-Toxic
same,pIC50,[4],6.92
same,pIC50,[5],< 5.00
same,mortality at 360 h,[6],0%
same,half-life,[7],18.9 h
same,inhibition,Mus musculus [8],Active
same,pIC50,[9],6.05
same,Activity,[10],Non-Toxic
same,Activity,MDA-MB-231,91.3%
same,pIC50,[11],< 5.00
same,pIC50,Activated CDC42 kinase 1,6.76
same,pIC50,[12],5.89
same,AUC(0-inf),[13],2950 ng·h/mL
same,inhibition,Mus musculus [14],Active
same,pIC50,HepG2,< 5.00
same,pIC50,A-375,7.51
same,inhibition,[15],Dose-dependent effect
same,"remaining at 1 h, 1 µM",[16],> 90%
same,inhibition,Mus musculus [17],Active
